The source made the active and inactive calls. The calls are words filed in the database; no cut-off is given here.

The values that follow come from ChEMBL document CHEMBL2163200, “Synthesis, biological evaluation, and structure-activity relationships of novel substituted N-phenyl ureidobenzenesulfonate derivatives blocking cell cycle progression in S-phase and inducing DNA double-strand breaks” (J Med Chem, 2012).

The test system of data set [1] is Jurkat. The data set can be described thus: Cell cycle arrest in human Jurkat E6-1 cells assessed as accumulation at G0/G1 phase at 23 uM after 24 hrs by FACS flow cytometry. It is filed as functional. In outline: (§1)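 Jurkat E6 cells cultured in RPMI 1640 with 10% FBS at 37 °C, 5% CO2. Compounds serially diluted in medium, starting 50% above the M21 IC50. 4.0 × 10^5 cells were exposed for 24 h. Cells were washed with PBS, chicken red blood cells added as internal standard, and fixed in ice-cold EtOH. After 1 h on ice in PBS with 1 μg/mL DAPI, phase distribution was read by flow cytometry. DMSO-treated cells served as control.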

Data set [2] deals with M21. The data set is described as follows: Cytotoxicity against human M21 cells after 48 hrs by SRB assay. The conditions noted are these: M21, 48 h. The data set is classed as functional, cell-based. The essentials: (§2)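 NCI sulforhodamine B protocol. Cells were grown in high-glucose DMEM with 5% FBS and seeded per well at 4 × 10^3 (HT-29), 3.5 × 10^3 (M21) or 3 × 10^3 (MCF-7), then allowed 24 h to attach. Serial dilutions from 200 μM to 780 nM final were applied in DMSO <0.5% for 48 h. Cells were fixed with cold TCA (10% final) and stained with SRB, with absorbance read at 530–568 nm. Growth inhibition was computed against day-0 plates, giving the 50% inhibitory concentration. At least two experiments in triplicate, CV <10%.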

The subject of data set [3] is Jurkat. The data set can be described thus: Cell cycle arrest in human Jurkat E6-1 cells assessed as accumulation at S phase at 23 uM after 24 hrs by FACS flow cytometry. It is filed as functional. In outline: (§3)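 Jurkat E6 cells grown in RPMI 1640 with 10% FBS at 37 °C, 5% CO2. Compounds were serially diluted in medium starting 50% above the M21 IC50. 4.0 × 10^5 cells were exposed for 24 h, then washed and spiked with chicken red blood cells as internal standard. Cells were fixed in ice-cold ethanol, stained with 1 μg/mL DAPI on ice for 1 h, and phase distribution was read by flow cytometry. The control was 0.5% DMSO.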

In data set [4] the test system is Jurkat. The data set is described as follows: Cell cycle arrest in human Jurkat E6-1 cells assessed as accumulation at G2/M phase at 23 uM after 24 hrs by FACS flow cytometry. It is filed as functional. The essentials:
as §3

Data set [5] has as its system Jurkat. The data set is described as follows: Cell cycle arrest in human Jurkat E6-1 cells assessed as accumulation at S phase at 30 uM after 24 hrs by FACS flow cytometry. It is filed as functional. In outline:
(§4)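 Jurkat E6 T-lymphoblasts in RPMI 1640 with 10% FBS, 37 °C, 5% CO2. […] Chicken red blood cells were added as internal standard. Cells were fixed in ice-cold EtOH and stained with 1 μg/mL DAPI on ice for 1 h before flow cytometry of phase distribution. Vehicle control was 0.5% DMSO.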

The subject of data set [6] is Jurkat. The data set is described as follows: Cell cycle arrest in human Jurkat E6-1 cells assessed as accumulation at G0/G1 phase at 30 uM after 24 hrs by FACS flow cytometry. The data set is classed as functional. In outline: as §1
The next data set has as its system MCF7. The data set can be described thus: Cytotoxicity against human MCF7 cells after 48 hrs by SRB assay. It is filed as functional, cell-based. To be noted: MCF7, 48 h. The essentials:
as §2

The subject of data set [7] is Jurkat. The data set is described as follows: Cell cycle arrest in human Jurkat E6-1 cells assessed as accumulation at G2/M phase at 30 uM after 24 hrs by FACS flow cytometry. It is filed as functional. In outline:
as §3

Another data set has as its system HT-29. The data set can be described thus: Cytotoxicity against human HT-29 cells after 48 hrs by SRB assay. The data set is classed as functional, cell-based. To be noted: HT-29, 48 h. In outline:
as §2

In data set [8] the test system is Jurkat. The data set is described as follows: Cell cycle arrest in human Jurkat E6-1 cells assessed as accumulation at G0/G1 phase at 59 uM after 24 hrs by FACS flow cytometry. The data set is classed as functional. In outline: as §1
The subject of data set [9] is Jurkat. The data set is described as follows: Cell cycle arrest in human Jurkat E6-1 cells assessed as accumulation at S phase at 59 uM after 24 hrs by FACS flow cytometry. It is filed as functional. The essentials:
as §4

In data set [10] the test system is Jurkat. The data set can be described thus: Cell cycle arrest in human Jurkat E6-1 cells assessed as accumulation at G2/M phase at 59 uM after 24 hrs by FACS flow cytometry. It is filed as functional. The essentials:
as §3

The next data set has as its system HT-1080. The data set is described as follows: Antitumor activity against human HT1080 cells xenografted in chicken chorioallantoic membrane assessed as inhibition of tumor growth at 30 ug per egg, iv administered on day 11 measured on day 17 by CAM assay. It is filed as functional. In outline: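 HT-1080 fibrosarcoma cells (3.5 × 105/egg) were applied onto freshly exposed CAM of fertilized chicken eggs. On day 11, drug from a DMSO stock was diluted in Cremophor EL/99% ethanol/PBS (1/1/14 v/v) and 100 μL was injected into a vein under the CAM. Groups of 10–12 eggs were kept to day 17, embryos were euthanized at 4 °C for ≥4 h, and tumor wet weight was recorded.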

Data set [11] relates to Jurkat. The data set can be described thus: Cell cycle arrest in human Jurkat E6-1 cells assessed as accumulation at G2/M phase at 0.60 uM after 24 hrs by FACS flow cytometry. It is filed as functional. In outline: as §1
Data set [12] deals with M21. The data set can be described thus: Induction of DNA damage response in human M21 cells assessed as phosphorylation of H2AX into gammaH2AX at IC50 after 24 hrs by DAPI staining-based immunofluorescence assay. It is filed as functional, cell-based. In outline:
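M21 cells (1 × 10^5) on fibronectin-coated coverslips, grown 24 h, then exposed to agent for 24 h at 37 °C; 0.5% DMSO control. Fixed with 3.7% formaldehyde and permeabilized with 0.1% saponin/3% BSA. Probed with mouse anti-H2AX pS139 antibody for 2 h at room temperature. Nuclei counterstained with DAPI; nuclear γH2AX foci viewed by epifluorescence microscopy.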

Data set [13] deals with Jurkat. The data set can be described thus: Cell cycle arrest in human Jurkat E6-1 cells assessed as accumulation at S phase at 0.60 uM after 24 hrs by FACS flow cytometry. The data set is classed as functional. In outline:
as §3

For data set [14], the system named is Jurkat. The data set is described as follows: Cell cycle arrest in human Jurkat E6-1 cells assessed as accumulation at G0/G1 phase at 0.60 uM after 24 hrs by FACS flow cytometry. The data set is classed as functional. In outline:
as §1

The nature of data set [15]: Toxicity in fertilized chicken embryo assessed as mortality rate at 30 ug per egg, iv administered on day 11 measured on day 17 by CAM assay. The data set is classed as organism-based, Gallus gallus. The conditions noted are these: in vivo, read-out: Activity. In outline:
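Fertilized chicken eggs grafted on the CAM with HT-1080 cells (3.5 × 105/egg) received a 100 μL intravenous injection under the CAM on day 11. The drug was diluted in Cremophor EL/99% ethanol/PBS (1/1/14 v/v). Groups held 10–12 eggs and were incubated until day 17, when dead embryos and signs of toxicity were counted per group.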

In data set [16] the test system is Jurkat. The data set can be described thus: Cell cycle arrest in human Jurkat E6-1 cells assessed as accumulation at G2/M phase at 19 uM after 24 hrs by FACS flow cytometry. It is filed as functional. The essentials: as §3
Data set [17] has as its system Jurkat. The data set is described as follows: Cell cycle arrest in human Jurkat E6-1 cells assessed as accumulation at G0/G1 phase at 19 uM after 24 hrs by FACS flow cytometry. The data set is classed as functional. The essentials:
as §1

The subject of data set [18] is Jurkat. The data set can be described thus: Cell cycle arrest in human Jurkat E6-1 cells assessed as accumulation at S phase at 19 uM after 24 hrs by FACS flow cytometry. It is filed as functional. The essentials:
as §3

Data set [19] concerns Jurkat. The data set can be described thus: Cell cycle arrest in human Jurkat E6-1 cells assessed as accumulation at G2/M phase at 74 uM after 24 hrs by FACS flow cytometry. The data set is classed as functional. The essentials: as §3
Data set [20] relates to Jurkat. The data set can be described thus: Cell cycle arrest in human Jurkat E6-1 cells assessed as accumulation at G0/G1 phase at 74 uM after 24 hrs by FACS flow cytometry. The data set is classed as functional. The essentials: as §1
Data set [21] concerns Jurkat. The data set can be described thus: Cell cycle arrest in human Jurkat E6-1 cells assessed as accumulation at S phase at 74 uM after 24 hrs by FACS flow cytometry. The data set is classed as functional. The essentials: as §4

For the compound `CCCc1ccccc1OS(=O)(=O)c1cccc(NC(=O)NCC)c1`, the Activity is on record as 46% in the data set on Jurkat [1], 44% in the data set with Jurkat [3] and 10% in the data set with Jurkat [4]. The same compound displayed an IC50 in the data set with M21 [2] of 25 µM.
For the compound `CCCc1ccccc1NS(=O)(=O)c1ccc(NC(=O)NCC)cc1`, the values for the Activity with Jurkat [5], in the data set with Jurkat [6] and in the data set with Jurkat [7] were 35%, 19% and 46%, respectively. Besides, the half-inhibitory concentration (IC50) with M21 [2] amounted to 41 µM; in the data set on MCF7, 37 µM; with HT-29, 32 µM.
With `CCNC(=O)Nc1ccc(S(=O)(=O)Nc2ccccc2CC)cc1`, the values for the Activity in the data set on Jurkat [8], with Jurkat [9] and in the data set on Jurkat [10] were 21%, 41% and 38%, respectively. For the same compound, inhibition with M21 [2] was half-maximal at 90 µM (IC50).
With `CN(C)c1ccc(OS(=O)(=O)c2ccc(NC(=O)NCCCl)cc2)cc1`, the Activity with Jurkat [1] stood at 51%; with Jurkat [3], 40%; with Jurkat [4], 9%. The IC50 in the data set on M21 [2] was 43 µM; in the data set with MCF7, 58 µM; in the data set with HT-29, 39 µM.
`CCCc1ccccc1OS(=O)(=O)c1ccc(NC(=O)NCC)cc1`: in the data set on HT-1080, the TGI worked out at 65%. The values for the Activity in the data set on Jurkat [11], in the data set with Jurkat [13] and in the data set with Jurkat [14] were 7%, 81% and 12%, respectively. For the same compound, the outcome with M21 [12] was Active. For the same compound, the IC50 was found to be 0.8 µM with M21 [2], 1.3 µM in the data set with MCF7 and 2.4 µM in the data set with HT-29. Further, the mortality at 6 days in data set [15] worked out at 10%.
On to `CCc1ccccc1OS(=O)(=O)c1cccc(NC(=O)NCCCCl)c1`, for which the Activity in the data set on Jurkat [16] is on record as 17%; with Jurkat [17], 45%; in the data set on Jurkat [18] it was 38%. In the data set with M21 [2], the IC50 was 24 µM.
Take `CCCc1ccccc1NS(=O)(=O)c1cccc(NC(=O)NCC)c1`: the Activity with Jurkat [1] is on record as 39%; in the data set with Jurkat [3], 43%; in the data set on Jurkat [4], 18%. In addition, the figures for the IC50 in the data set on M21 [2], in the data set on MCF7 and in the data set with HT-29 were 60 µM, 40 µM and 41 µM, respectively.
For `CCNC(=O)Nc1cccc(S(=O)(=O)Nc2ccccc2C)c1`, the Activity with Jurkat [19] is 20%; with Jurkat [20] it was 46%; in the data set with Jurkat [21], 34%. Moreover, the IC50 in the data set with M21 [2] amounted to 131 µM; with MCF7, 108 µM; in the data set with HT-29, 102 µM.
